Laboratory results reported in PubChem BioAssay.

Biological target: Voltage-gated potassium channel subunit beta-2 (Rattus norvegicus) (UniProt P62483)
Test: KvBeta positive modulators, primary screen, biochemical, NADPH fluorescence (AID 623;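 active means NADPH fluorescence slope more negative than the mean of all samples by about 3 SD, 99.7% confidence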;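 further: fluorescence intensity change per second fitted from 20 to 320 s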)
Settings: Recombinant KvBeta, NADPH fluorescence decrease slope, 10 min; at 10 µM; active compounds read low

Voltage-gated potassium channel subunit beta-2 (Rattus norvegicus), sequence (P62483 whole entry, looked up): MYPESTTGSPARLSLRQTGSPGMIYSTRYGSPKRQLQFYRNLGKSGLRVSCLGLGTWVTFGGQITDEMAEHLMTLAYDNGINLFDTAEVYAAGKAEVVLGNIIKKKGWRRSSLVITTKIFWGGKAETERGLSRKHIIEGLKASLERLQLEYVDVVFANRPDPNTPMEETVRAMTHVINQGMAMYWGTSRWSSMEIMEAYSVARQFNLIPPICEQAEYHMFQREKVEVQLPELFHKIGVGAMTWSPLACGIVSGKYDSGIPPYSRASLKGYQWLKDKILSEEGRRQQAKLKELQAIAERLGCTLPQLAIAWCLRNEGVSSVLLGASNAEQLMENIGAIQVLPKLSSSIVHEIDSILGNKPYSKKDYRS

NADPH fluorescence slope, inactive:
CCSc1nc2c(c(=O)n(C)c(=O)n2C)n1Cc1ccc(Cl)cc1 -4.7e-05
COc1ccccc1N1CCN(C(=O)c2oc3cc(C)c(C)cc3c2C)CC1 2.2e-05
CC(C)CCNC(=O)NC(=O)CSc1nnc(-c2ccccc2Br)o1 2.9e-05
C=CCSc1ncccc1C(=O)O -6.2e-05
CC1CCc2nc(NC(=O)CN3CCN(Cc4ccc5c(c4)OCO5)CC3)sc2C1 (stereo not given) -6.2e-05
CC(=O)CC(=O)Nc1ccccc1NC(C)=O -2.4e-05
CC(C)OC(=O)CSc1nnc(Cc2ccccc2)n1Cc1ccco1 -2.4e-05
O=C(NCCN1CCCC1)C1COc2ccccc2O1 (stereo not given) -3.1e-05
COC(=O)c1ccc2c(=O)n(Cc3ccco3)c(SCC(=O)Nc3ccc(C)c(Cl)c3)nc2c1 -2.2e-05
CCC1(CC)C(=O)C(C)(C)C(=O)OC1c1cccs1 (stereo not given) -4.2e-05
CCOc1ccc(OCC)c2sc(C)nc12 -5.9e-05
CC(=O)Nc1cccc(-c2nnc(-c3ccccc3)o2)c1 -3e-05
CCOC(=O)C1=C(C)NC(=O)C(C#N)C1c1ccco1 (stereo not given) 3.3e-05
O=C1CN=C(Nc2cccc(C(F)(F)F)c2)N1C1CCCC1 -0.000109
COc1ccc(-c2nnc3ccc(SC(C(C)=O)C(C)=O)nn23)cc1OC -5.5e-05
CSc1nnc2c3ccccc3n(CCc3ccccc3)c2n1 1.9e-05
CC(C)(C)n1nc2c(c1NC(=O)COc1ccc(Cl)cc1)CSC2 -3.3e-06
COc1cccc(N2CCN(Cc3nc(N)nc(Nc4ccccc4OC)n3)CC2)c1 -3.3e-05
Cc1cc(C)cc(NC(=O)N2CCC(c3nc4ccccc4o3)CC2)c1 0.00013
O=C1CCC(=O)N1OCCCCOc1ccccc1 3.2e-05
Cc1cc(C)c2c(=O)[nH]c(=O)n(Cc3ccccc3)c2n1 2.6e-05
Cc1ccc(CNC(=O)C2CCCN(S(=O)(=O)c3cccnc3)C2)cc1 (stereo not given) 2.7e-05
COc1ccccc1OC(=O)c1ccc(SC)cc1OC -2.8e-05
COc1ccccc1OC(=O)c1ccc2nsnc2c1 -5.9e-05
CCCCCCNC(=O)Cc1c(O)c2ccccc2[nH]c1=O -5.1e-05
CCCOc1nc(N)c(C#N)c(-c2ccccc2F)c1C#N 2.2e-05
CCOC(=O)c1cc(-c2ccc(Cl)s2)nc2c1c(C)nn2C -1.5e-05
COc1ccc(-n2c(SCC(=O)Nc3ccc(C(=O)O)cc3)nnc2-c2cccs2)cc1 -0.000238
COC(=O)c1nc2n(n1)C(c1ccc(OC)c(OC)c1)C(C(=O)OC1CCCCC1)=C(C)N2 (stereo not given) -5.5e-05
O=C(NC12CC3CC(CC(C3)C1)C2)C1CCCN1C(=O)NC1CCCCC1 (stereo not given) -3.2e-05
O=C(Nc1cccc(C(F)(F)F)c1)c1cccnc1N1CCCC1 2.1e-05
COCCn1c(SCC(=O)Nc2nnc(C)s2)nnc1-c1ccncc1 -1.8e-05
Cc1noc(C)c1S(=O)(=O)NCCN1CCN(c2ccccc2)CC1 4.8e-05
c1ccc(OCCOc2ncnc3sccc23)cc1 -5e-05
CC(c1nnc(SCC(=O)Nc2sccc2C#N)n1-c1ccc(Cl)cc1)N(C)C (stereo not given) -2.7e-05
CNC(=O)c1ccccc1NC(=O)c1c(O)c2c([nH]c1=O)CCCC2 -5.8e-05
O=C(C1CCC1)N1CCc2cc(S(=O)(=O)Nc3ccc4c(c3)OCO4)ccc21 -6.2e-05
Cc1c(C(=O)OC(C)C)[nH]c2c1C(=O)CCC2 -3.8e-05
Cc1nc(-c2cnn(-c3ccccc3)c2)c2cc(C)oc2n1 9.5e-07
COc1ccc(OC(C)C(=O)N2CC(C)OC(C)C2)cc1 (stereo not given) 1.5e-06

Biological target: Muscarinic acetylcholine receptor M4 (Homo sapiens) (UniProt P08173)
Sequence (P08173 whole entry, looked up): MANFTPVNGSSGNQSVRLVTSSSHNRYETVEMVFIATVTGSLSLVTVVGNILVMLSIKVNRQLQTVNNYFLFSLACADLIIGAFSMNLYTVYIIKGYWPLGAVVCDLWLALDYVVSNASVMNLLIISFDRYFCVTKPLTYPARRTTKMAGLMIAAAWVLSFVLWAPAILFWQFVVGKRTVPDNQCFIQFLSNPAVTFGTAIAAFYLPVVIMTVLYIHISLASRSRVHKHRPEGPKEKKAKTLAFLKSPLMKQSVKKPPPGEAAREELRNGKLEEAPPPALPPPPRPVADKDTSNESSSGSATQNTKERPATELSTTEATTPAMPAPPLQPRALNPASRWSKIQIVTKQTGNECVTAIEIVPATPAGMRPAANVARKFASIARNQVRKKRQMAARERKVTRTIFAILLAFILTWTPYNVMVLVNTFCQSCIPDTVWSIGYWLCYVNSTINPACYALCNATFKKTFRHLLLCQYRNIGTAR
Test: compounds altering M4/GIRK thallium flux, either direction, primary screen, M4 allosteric agonist project, cell-based, HEK293 M4/GIRK, BTC-AM (AID 625);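 further: thallium influx through GIRK channels coupled to M4 in HEK293 cells with BTC-AM dye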
Settings: at 10 µM, actives lie on both sides
Method in brief: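 Material: M4/GIRK1/GIRK2 stable HEK293 cell line. Medium: pH 7.3 thallium assay buffer. Dosing: single compound concentration, 10 µM final. Schedule: 1 h dye loading, 2 min kinetic read. Measured by: kinetic fluorescence with BTC-AM dye. Read-out: post-addition slope, 15–24 s, of baseline-normalized fluorescence. Benchmarks: carbachol and DMSO controls.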

Fluorescence slope, inactive:
CCSc1nc2c(c(=O)n(C)c(=O)n2C)n1Cc1ccc(Cl)cc1 0.00489
COc1ccccc1N1CCN(C(=O)c2oc3cc(C)c(C)cc3c2C)CC1 0.00423
CC(C)CCNC(=O)NC(=O)CSc1nnc(-c2ccccc2Br)o1 0.0066
C=CCSc1ncccc1C(=O)O 0.00662
CC1CCc2nc(NC(=O)CN3CCN(Cc4ccc5c(c4)OCO5)CC3)sc2C1 (stereo not given) 0.00492
CC(=O)CC(=O)Nc1ccccc1NC(C)=O 0.00558
CC(C)OC(=O)CSc1nnc(Cc2ccccc2)n1Cc1ccco1 0.0048
O=C(NCCN1CCCC1)C1COc2ccccc2O1 (stereo not given) 0.0064
COC(=O)c1ccc2c(=O)n(Cc3ccco3)c(SCC(=O)Nc3ccc(C)c(Cl)c3)nc2c1 0.00926
CCC1(CC)C(=O)C(C)(C)C(=O)OC1c1cccs1 (stereo not given) 0.00495
CCOc1ccc(OCC)c2sc(C)nc12 0.00571
CC(=O)Nc1cccc(-c2nnc(-c3ccccc3)o2)c1 0.00721
CCOC(=O)C1=C(C)NC(=O)C(C#N)C1c1ccco1 (stereo not given) 0.00489
O=C1CN=C(Nc2cccc(C(F)(F)F)c2)N1C1CCCC1 0.00643
COc1ccc(-c2nnc3ccc(SC(C(C)=O)C(C)=O)nn23)cc1OC 0.00579
CSc1nnc2c3ccccc3n(CCc3ccccc3)c2n1 0.00531
CC(C)(C)n1nc2c(c1NC(=O)COc1ccc(Cl)cc1)CSC2 0.00791
COc1cccc(N2CCN(Cc3nc(N)nc(Nc4ccccc4OC)n3)CC2)c1 0.00593
Cc1cc(C)cc(NC(=O)N2CCC(c3nc4ccccc4o3)CC2)c1 0.00524
O=C1CCC(=O)N1OCCCCOc1ccccc1 0.00701
Cc1cc(C)c2c(=O)[nH]c(=O)n(Cc3ccccc3)c2n1 0.00637
Cc1ccc(CNC(=O)C2CCCN(S(=O)(=O)c3cccnc3)C2)cc1 (stereo not given) 0.00508
COc1ccccc1OC(=O)c1ccc(SC)cc1OC 0.00466
COc1ccccc1OC(=O)c1ccc2nsnc2c1 0.00471
CCCCCCNC(=O)Cc1c(O)c2ccccc2[nH]c1=O 0.0051
CCCOc1nc(N)c(C#N)c(-c2ccccc2F)c1C#N 0.00463
CCOC(=O)c1cc(-c2ccc(Cl)s2)nc2c1c(C)nn2C 0.00338
COc1ccc(-n2c(SCC(=O)Nc3ccc(C(=O)O)cc3)nnc2-c2cccs2)cc1 0.00524
COC(=O)c1nc2n(n1)C(c1ccc(OC)c(OC)c1)C(C(=O)OC1CCCCC1)=C(C)N2 (stereo not given) 0.00696
O=C(NC12CC3CC(CC(C3)C1)C2)C1CCCN1C(=O)NC1CCCCC1 (stereo not given) 0.00682
O=C(Nc1cccc(C(F)(F)F)c1)c1cccnc1N1CCCC1 0.00477
COCCn1c(SCC(=O)Nc2nnc(C)s2)nnc1-c1ccncc1 0.00934
Cc1noc(C)c1S(=O)(=O)NCCN1CCN(c2ccccc2)CC1 0.0066
c1ccc(OCCOc2ncnc3sccc23)cc1 0.00602
CC(c1nnc(SCC(=O)Nc2sccc2C#N)n1-c1ccc(Cl)cc1)N(C)C (stereo not given) 0.00514
CNC(=O)c1ccccc1NC(=O)c1c(O)c2c([nH]c1=O)CCCC2 0.00682
O=C(C1CCC1)N1CCc2cc(S(=O)(=O)Nc3ccc4c(c3)OCO4)ccc21 0.0066
Cc1c(C(=O)OC(C)C)[nH]c2c1C(=O)CCC2 0.00589
Cc1nc(-c2cnn(-c3ccccc3)c2)c2cc(C)oc2n1 0.0027
COc1ccc(OC(C)C(=O)N2CC(C)OC(C)C2)cc1 (stereo not given) 0.00556
